In ChEMBL document CHEMBL1124400, “Synthesis and evaluation of antileukemic activity of 5-thienyl- or 5-(2-furyl)-2,3-dihydro-6,7-bis(hydroxymethyl)-1H-pyrrolizine bis(alkylcarbamates) and derivatives” (J Med Chem, 1989):
Several values for one entry are separate records, joined by “and”; a condition that tells them apart may be missing. Equal values may be shown once.

What was measured:
[1] = Ratio, I x 100/ref I at a dose of 8 mg/kg in L1210 leukemic mice; type: functional
In short: (§1)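 Male B6D2F1 mice, 3 months old, received 10^5 L1210 cells ip on day 0. Dosing was ip on days 1, 5 and 9 in 20% aqueous Tween 80, 0.1–0.2 mL per 20 g, with 8 mice per group. There were 12 vehicle controls and 8 mice given mitomycin 2 mg/kg ip in water. Daily mortality was recorded, with autopsies. Ratio = treated-group MST ×100/reference-group MST; Wilcoxon, p<0.05.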

[2] = Ratio of acute lethal dose to the efficient dose at 20 mg/kg; type: functional
In short: (§2)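 Ratio of acute LD50 to efficient dose. LD50 came from single ip dosing one day after ip grafting of 10⁵ L1210 cells in B6D2F1 mice, with 9-day mortality. The efficient dose came from ip treatment on days 1, 5 and 9 in the median-survival test.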

Mus musculus [3] = test: Median survival time of treated group / untreated group, when 8 mg/kg compound is administered intraperitoneally in L1210 leukemic mice; type: functional; details: route intraperitoneal
In short: (§3)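 Male 3-month-old B6D2F1 mice, 10⁵ L1210 cells ip on day 0. Compound was given ip on days 1, 5 and 9 in aqueous 20% Tween 80 (0.1–0.2 mL per 20 g), 8 mice per group. Twelve vehicle controls. Daily mortality with autopsy to assign leukemic versus toxic death. I = treated MST × 100/control MST. Wilcoxon test, p < 0.05; active if I > 125 and p < 0.05.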

[4] = Lethal dose in L1210 leukemic mice, by administering compound intraperitoneally; type: toxicity, organism-based; details: mouse, in vivo, ip
In short: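 Male B6D2F1 mice (3 months old) received 10⁵ L1210 leukemia cells ip on day 0. One day later they were given compound ip. Mortality was recorded daily for 9 days and the acute LD50 expressed in mg/kg.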

Mus musculus [5] = test: Median survival time of treated group / untreated group, when 20 mg/kg compound is administered intraperitoneally in L1210 leukemic mice; type: functional; details: route intraperitoneal; in short: as §3
Mus musculus [6] = test: MST of mitomycin 2 mg/kg treated group x 100/MST of untreated control group at a dose of 8 mg/kg in L1210 leukemic mice; type: functional
In short: (§4)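 Reference group of 8 B6D2F1 mice bearing ip-grafted 10⁵ L1210 cells (day 0), given mitomycin 2 mg/kg in distilled water ip on days 1, 5 and 9. Controls were 12 mice given vehicle only. Mortality was followed daily with autopsy. Ref I = mitomycin-group MST × 100/control MST, run alongside each test experiment.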

[7] = Ratio, I x 100/ref I at a dose of 20 mg/kg in L1210 leukemic mice; type: functional; in short: as §1
Mus musculus [8] = test: MST of mitomycin 2 mg/kg treated group x 100/MST of untreated control group at a dose of 20 mg/kg in L1210 leukemic mice; type: functional; in short: as §4
[9] = Ratio, I x 100/ref I at a dose of 40 mg/kg in L1210 leukemic mice; type: functional; in short: as §1
[10] = Ratio, I x 100/ref I at a dose of 65 mg/kg in L1210 leukemic mice; type: functional; in short: as §1
Mus musculus [11] = test: Median survival time of treated group / untreated group, when 35 mg/kg compound is administered intraperitoneally in L1210 leukemic mice; type: functional; details: route intraperitoneal; in short: as §3
Mus musculus [12] = test: Median survival time of treated group / untreated group, when 40 mg/kg compound is administered intraperitoneally in L1210 leukemic mice; type: functional; details: route intraperitoneal; in short: as §3
Mus musculus [13] = test: MST of mitomycin 2 mg/kg treated group x 100/MST of untreated control group at a dose of 65 mg/kg in L1210 leukemic mice; type: functional; in short: as §4
[14] = Ratio of acute lethal dose to the efficient dose 65 mg/kg; type: functional; in short: as §2
Mus musculus [15] = test: MST of mitomycin 2 mg/kg treated group x 100/MST of untreated control group at a dose of 40 mg/kg in L1210 leukemic mice; type: functional; in short: as §4
Mus musculus [16] = test: Median survival time of treated group / untreated group, when 65 mg/kg compound is administered intraperitoneally in L1210 leukemic mic; type: functional; details: route intraperitoneal; in short: as §3
[17] = Ratio of acute lethal dose to the efficient dose 35 mg/kg; type: functional; in short: as §2
[18] = Ratio of acute lethal dose to the efficient dose 40 mg/kg; type: functional; in short: as §2
[19] = Ratio, I x 100/ref I at a dose of 35 mg/kg in L1210 leukemic mice; type: functional; in short: as §1
[20] = Ratio of acute lethal dose to the efficient dose 30 mg/kg; type: functional; in short: as §2
Mus musculus [21] = test: MST of mitomycin 2 mg/kg treated group x 100/MST of untreated control group at a dose of 35 mg/kg in L1210 leukemic mice; type: functional; in short: as §4
[22] = Ratio, I x 100/ref I at a dose of 50 mg/kg in L1210 leukemic mice; type: functional; in short: as §1
Mus musculus [23] = test: Median survival time of treated group / untreated group, when 100 mg/kg compound is administered intraperitoneally in L1210 leukemic mice; type: functional; details: route intraperitoneal; in short: as §3
[24] = Ratio, I x 100/ref I at a dose of 100 mg/kg in L1210 leukemic mice; type: functional; in short: as §1
Mus musculus [25] = test: MST of mitomycin 2 mg/kg treated group x 100/MST of untreated control group at a dose of 50 mg/kg in L1210 leukemic mice; type: functional; in short: as §4
Mus musculus [26] = test: MST of mitomycin 2 mg/kg treated group x 100/MST of untreated control group at a dose of 100 mg/kg in L1210 leukemic mice; type: functional; in short: as §4
Mus musculus [27] = test: Median survival time of treated group / untreated group, when 50 mg/kg compound is administered intraperitoneally in L1210 leukemic mice; type: functional; details: route intraperitoneal; in short: as §3
Mus musculus [28] = test: Median survival time of treated group / untreated group, when 16 mg/kg compound is administered intraperitoneally in L1210 leukemic mice; type: functional; details: route intraperitoneal; in short: as §3
[29] = Ratio of acute lethal dose to the efficient dose at 85 mg/kg dose; type: functional; in short: as §2
[30] = Ratio, I x 100/ref I at a dose of 16 mg/kg in L1210 leukemic mice; type: functional; in short: as §1
[31] = Ratio of acute lethal dose to the efficient dose at 100 mg/kg dose; type: functional; in short: as §2
Mus musculus [32] = test: MST of mitomycin 2 mg/kg treated group x 100/MST of untreated control group at a dose of 75 mg/kg in L1210 leukemic mice; type: functional; in short: as §4
Mus musculus [33] = test: MST of mitomycin 2 mg/kg treated group x 100/MST of untreated control group at a dose of 16 mg/kg in L1210 leukemic mice; type: functional; in short: as §4
Mus musculus [34] = test: Median survival time of treated group / untreated group, when 75 mg/kg compound is administered intraperitoneally in L1210 leukemic mice; type: functional; details: route intraperitoneal; in short: as §3
[35] = Ratio, I x 100/ref I at a dose of 75 mg/kg in L1210 leukemic mice
Mus musculus [36] = test: Median survival time of treated group / untreated group, when 100 mg/kg compound is administered intraperitoneally in L1210 leukemic mice; details: route intraperitoneal

What does the source list for `CNC(=O)OCc1c(COC(=O)NC)c(-c2cccs2)n2c1CSC2`?
Ratio [1]: 86; Ratio [2]: 2.5; Oncostatic index (Mus musculus [3]): 100; LD50 [4]: 50 mg/kg; Oncostatic index (Mus musculus [5]): 125; Ref I oncostatic index (Mus musculus [6]): 117; Ratio [7]: 103; Ref I oncostatic index (Mus musculus [8]): 121

Which Ratio [9] does the source give for `CNC(=O)OCc1c(COC(=O)NC)c(-c2cccs2)n2c1CCC2` here?
Its Ratio is 100.

What about the Ratio [10] of the same molecule?
Its Ratio is 100.

What about the Oncostatic index (Mus musculus [11]) of the same molecule?
The Oncostatic index was 167.

What about the Oncostatic index (Mus musculus [12]) of the same molecule?
The Oncostatic index was 138.

And the “Ref I oncostatic index” value (Mus musculus [13])?
Its value is 125.

What about the LD50 [4] of the same molecule?
Its LD50 is 120 mg/kg.

And the Ratio [14]?
Its Ratio is 1.8.

And the “Ref I oncostatic index” value (Mus musculus [15])?
The value was 138.

What about the Oncostatic index (Mus musculus [16]) of the same molecule?
Its Oncostatic index is 125.

What about the Ratio [17] of the same molecule?
Its Ratio is 3.4.

What about the Ratio [18] of the same molecule?
The Ratio was 3.

What about the Ratio [19] of the same molecule?
Its Ratio is 100.

And the Ratio [20]?
Its Ratio is 1.7.

And the “Ref I oncostatic index” value (Mus musculus [21])?
Its value is 167.

What does the source list for `CNC(=O)OCc1c(COC(=O)NC)c(-c2ccco2)n2c1CCC2`?
Ratio [22]: 92; Oncostatic index (Mus musculus [23]): 100; Ratio [24]: 80; Ref I oncostatic index (Mus musculus [25]): 117; LD50 [4]: > 150 mg/kg; Oncostatic index (Mus musculus [5]): 100; Ratio [7]: 86; Ref I oncostatic index (Mus musculus [26]): 125; Ref I oncostatic index (Mus musculus [8]): 117; Oncostatic index (Mus musculus [27]): 108

With `CNC(=O)OCc1c(COC(=O)NC)c(-c2ccsc2)n2c1CCC2` as the molecule, how does the Oncostatic index (Mus musculus [28]) read?
Its Oncostatic index is 100.

And the Ratio [9]?
Its Ratio is 80.

And the Ratio [29]?
Its Ratio is 1.4.

And the Oncostatic index (Mus musculus [12])?
Its Oncostatic index is 100.

And the Ratio [30]?
Its Ratio is 80.

What about the Ratio [24] of the same molecule?
Its Ratio is 86.

What about the LD50 [4] of the same molecule?
The LD50 was over 150 mg/kg.

What about the Ratio [31] of the same molecule?
Its Ratio is 1.2.

And the “Ref I oncostatic index” value (Mus musculus [15])?
The value was 125.

What about the Ref I oncostatic index (Mus musculus [26]) of the same molecule?
Its Ref I oncostatic index is 140.

What about the “Ref I oncostatic index” value (Mus musculus [32]) of the same molecule?
Its value is 140 and 126.

What about the “Ref I oncostatic index” value (Mus musculus [33]) of the same molecule?
Its value is 125.

What about the Oncostatic index (Mus musculus [34]) of the same molecule?
Its Oncostatic index is 120.

And the Ratio [35]?
Its Ratio is 86.

What about the Oncostatic index (Mus musculus [36]) of the same molecule?
The Oncostatic index was 120.
